Format in all cases: functional, organism-based
For one assay, the system named is Cryptococcus neoformans. Description: Antifungal activity against Cryptococcus neoformans ATCC 90113 by M27A2 method.
A further assay has as its system Leishmania donovani. Description: Antileishmanial activity against Leishmania donovani promastigotes after 72 hrs by alamar blue assay. The procedure, abridged: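 L. donovani promastigote culture at 2 × 10^6 cells/mL was exposed to diluted compound in microplate wells and incubated at 26 °C for 72 h. Promastigote growth was read by Alamar blue. Pentamidine and amphotericin B were the reference drugs.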
Background: Resazurin is reduced to fluorescent resorufin, in cell work by metabolically active cells.

Assay [1] has as its system Staphylococcus aureus. The assay is described as follows: Antibacterial activity against Staphylococcus aureus ATCC 29213 by CLSI method.
Assay [2] relates to Staphylococcus aureus. The assay is described as follows: Antibacterial activity against methicillin-resistant Staphylococcus aureus ATCC 33591 by CLSI method. An outline of the steps: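 Methicillin-resistant S. aureus ATCC 33591 tested by a modified CLSI (formerly NCCLS) susceptibility method. Ciprofloxacin was included as the control drug in each assay.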

The structures appear in SMILES notation.

For `C=C1CC[C@@H]2C(C)(C)CCC[C@@]2(C)[C@@H]1CC/C(C)=C/C[n+]1cn(C)c2nc[nH]/c(=N\O)c21`, in the assay with Cryptococcus neoformans, the midpoint of inhibition, the IC50, lay at 5.94 µg/mL and the MIC (commonly the lowest concentration that inhibits growth of the organism) was found to be 10 µg/mL. For the same compound, in the assay with Leishmania donovani, the IC50 (as a rule, the midpoint of a concentration-inhibition curve) was 29.3 µg/mL and the 90% effect level (IC90) was put at 34 µg/mL.
For `CC1=CCC[C@@H]2[C@@](C)(CC/C(C)=C/C[n+]3cn(C)c4nc[nH]/c(=N/O)c43)[C@H](C)CC[C@@]12C` [AGELOXIME B], the IC50 in the assay on Staphylococcus aureus [1] is 7.21 µg/mL; in the assay on Cryptococcus neoformans, 4.96 µg/mL; in the assay on Staphylococcus aureus [2], 9.2 µg/mL; in the assay on Leishmania donovani, 28.5 µg/mL. For the same compound, the MIC was determined as 10 µg/mL in the assay with Staphylococcus aureus [1], 10 µg/mL in the assay on Cryptococcus neoformans and 20 µg/mL against Staphylococcus aureus [2]. Moreover, it took 33.2 µg/mL to reach the 90% level with Leishmania donovani (IC90).
